The record followed here is ChEMBL document CHEMBL1154485, “Novel 2-aryl-naphtho[1,2-d]oxazole derivatives as potential PTP-1B inhibitors showing antihyperglycemic activities” (Eur J Med Chem, 2009).

Each structure is given as a SMILES string.

Assay [1] deals with Rattus norvegicus. Description: Antihyperglycemic activity against sucrose-loaded Charles-Foster Wistar albino rat assessed as reduction in blood glucose at 100 mg/kg, po administered 30 mins before sucrose challenge relative to control. Type of assay: functional. On the set-up: scale not given: the % may be the effect or the level left. In a few lines:
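Male Charles Foster/Wistar rats, 160 ± 20 g, fasted 16 h, selected at 60e80 mg/dl glucose, groups of 5-6. Compound given orally at 100 mg/kg in 1.0% gum acacia; sucrose 10.0 g/kg orally 30 min later. Glucose read by glucometer at 30-120 min. Percent activity derived from AUC versus vehicle.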

For assay [2], the target named is T1, Tyrosine-protein phosphatase non-receptor type 1 (Homo sapiens, UniProt P18031).
T1 sequence (P18031 whole entry): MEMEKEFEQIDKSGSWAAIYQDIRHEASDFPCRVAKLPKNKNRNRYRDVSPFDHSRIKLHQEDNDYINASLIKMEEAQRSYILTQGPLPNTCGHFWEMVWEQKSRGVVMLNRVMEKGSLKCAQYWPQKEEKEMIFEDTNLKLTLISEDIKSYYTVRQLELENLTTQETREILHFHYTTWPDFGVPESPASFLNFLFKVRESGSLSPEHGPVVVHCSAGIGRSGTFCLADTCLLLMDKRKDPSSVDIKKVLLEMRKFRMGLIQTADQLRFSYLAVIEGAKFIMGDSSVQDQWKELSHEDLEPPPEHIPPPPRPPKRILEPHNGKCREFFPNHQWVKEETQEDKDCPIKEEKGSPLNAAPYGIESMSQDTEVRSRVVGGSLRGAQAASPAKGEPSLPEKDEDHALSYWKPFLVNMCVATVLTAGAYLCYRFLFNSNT
Briefly: Inhibition of PTP1B assessed as residual enzyme activity. In a few lines:
(§1)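 PTP-1B pre-incubated 10 min with compound, with or without 0.01% Triton X-100. Reaction: 10 mM pNPP in 50 mM HEPES pH 7.0 with 1 mM DTT and 2 mM EDTA, 30 min at 37 °C. Stopped with 0.1 N NaOH, p-nitrophenolate read at 410 nm (ε 1.78×10⁴ M⁻¹cm⁻¹). Single-concentration screen was the mean of three independent sets. Sodium orthovanadate served as standard.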

Assay [3] addresses T1, Tyrosine-protein phosphatase non-receptor type 1. Description: Inhibition of PTP1B assessed as residual enzyme activity in presence of Triton X-100. In a few lines:
as §1

Assay [4] has as its system Rattus norvegicus. Description: Antihyperglycemic activity against sucrose-challenged streptozotocin-induced fasted Sprague-Dawley rat assessed as reduction in blood glucose at 100 mg/kg, po administered 30 mins before sucrose challenge measured after 24 hrs post sucrose dose relative to control. Type of assay: functional. On the set-up: scale not given: the % may be the effect or the level left. In a few lines:
(§2)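 Male Sprague Dawley rats, 160 ± 20 g, overnight fasted, given streptozotocin 45 mg/kg i.p. in citrate buffer pH 4.5. Rats at 144-270 mg/dl glucose after 48 h were used, 5-6 per group. Oral dose 100 mg/kg in 1.0% gum acacia, sucrose 2.5 g/kg 30 min later. Glucose read at 30-300 min and 24 h. Activity derived from AUC versus control.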

Assay [5] relates to Rattus norvegicus. Description: Antihyperglycemic activity against sucrose-challenged streptozotocin-induced fasted Sprague-Dawley rat assessed as reduction in blood glucose at 100 mg/kg, po administered 30 mins before sucrose challenge measured after 5 hrs post sucrose dose relative to control. It counts as functional. On the set-up: scale not given: the % may be the effect or the level left. In a few lines: as §2

For assay [6], the species on record is Mus musculus. Description: Antihyperglycemic activity against C57BL/KsBom db/db type 2 diabetic mouse model assessed as decrease in postprandial blood glucose level on day 3 by OGTT relative to control. It counts as functional. The arrangement: concentration or dose not given beside the values.
The subject of assay [7] is Mus musculus. Description: Antidyslipidemic activity in C57BL/KsBom db/db diabetic mouse assessed as increase in high-density lipoprotein cholesterol level at 100 mg/kg, po. It counts as functional. In a few lines: (§3)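 Male and female C57BL/KsBom-db mice, 12e18 weeks, 40e50 g, ten per experiment, housed by sex at 23 °C on a 12/12 h cycle. Test drug given orally at 100 mg/kg in gum acacia (1.0%); vehicle controls received gum acacia only. Dosing ran 10 days. Effects on triglyceride, cholesterol and HDL are reported as % change.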

Assay [8] is filed under the species Mus musculus. Description: Antihyperglycemic activity against C57BL/KsBom db/db type 2 diabetic mouse model assessed as decrease in postprandial blood glucose level on day 6 by OGTT relative to control. It counts as functional. On the set-up: scale not given: the % may be the effect or the level left. In short, it runs like this:
(§4)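 Male and female C57BL/KsBom-db mice, 12e18 weeks, 40e50 g, ten used, vehicle 1.0% gum acacia. Day 6 postprandial protocol: glucose read at -0.5 and 0 h, then at 1, 2, 3, 4 and 6 h after dosing. Day 10 OGTT: overnight fast, drug given at -30 min, glucose 3 g/kg at 0 min, glucose read at 30-120 min.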

Assay [9] relates to Mus musculus. Briefly: Antidyslipidemic activity in C57BL/KsBom db/db diabetic mouse assessed as reduction in plasma cholesterol level at 100 mg/kg, po. On the set-up: scale not given: the % may be the effect or the level left. Type of assay: functional. In short, it runs like this:
as §3

For assay [10], the species on record is Mus musculus. Briefly: Antihyperglycemic activity against C57BL/KsBom db/db type 2 diabetic mouse model assessed as decrease in postprandial blood glucose level on day 10 by OGTT relative to control. Type of assay: functional. The arrangement: scale not given: the % may be the effect or the level left. In a few lines: as §4
Assay [11] concerns Mus musculus. Briefly: Antidyslipidemic activity in C57BL/KsBom db/db diabetic mouse assessed as reduction in plasma triglyceride level at 100 mg/kg, po. On the set-up: scale not given: the % may be the effect or the level left. Type of assay: functional. In a few lines: as §3

As to `O=C(O)COc1ccc(-c2nc3c(ccc4ccccc43)o2)cc1`, the Activity in assay [1] amounted to 4.6%.

Regarding `c1ccc2c(c1)ccc1oc(-c3ccc(OCCN4CCCC4)cc3)nc12`, the Activity in [1] is reported as 8.7%. Also, in assay [2], the 50% inhibitory concentration (IC50) – broadly, the concentration at which inhibition is half-maximal – came out at 5.71 µM; the inhibitory constant (Ki) (as a rule, the dissociation constant of the complex between target and ligand, obtained from inhibition or displacement) turned out to be 34.2 µM. In [3], the IC50 is 5.7 µM and the inhibition constant Ki is 37 µM.

In the case of `c1ccc2c(c1)ccc1oc(-c3ccc(OCCCN4CCCCC4)cc3)nc12`, the Activity amounted to 25% in assay [1], 11.2% in assay [4] and 13.4% in assay [5].

As to `c1ccc2c(c1)ccc1oc(-c3ccc(OCCCN4CCCC4)cc3)nc12`, the Activity turned out to be 17.2% in assay [1], 12.9% in assay [4] and 12.6% in [5].

`COc1ccc(NCCCOc2ccc(-c3nc4c(ccc5ccccc54)o3)cc2)cc1`: in assay [1], the Activity was 11.8%.

In the case of `CCCCN(C)CCCOc1ccc(-c2nc3c(ccc4ccccc43)o2)cc1`, the figures for the Activity in [1], in assay [4] and in assay [5] were 14.7%, 9.2% and 7.8%, respectively.

Take `CCOC(=O)COc1ccc(-c2nc3c(ccc4ccccc43)o2)cc1`: the Activity in assay [1] is given as 11.4%.

For `O=C(O)CCCOc1ccc(-c2nc3c(ccc4ccccc43)o2)cc1`, in assay [1], the Activity worked out at 5.8%.

`Oc1ccc(-c2nc3c(ccc4ccccc43)o2)cc1`: in assay [1], the Activity amounted to 10.8%.

With `CCN(CC)CCCOc1ccc(-c2nc3c(ccc4ccccc43)o2)cc1`, the Activity in assay [1] is listed as 20.5%; in [4], 13.6%; in assay [5], 11.5%; in [6] it was 10.8%. For the same molecule, the results for the IC50 in [2] and in assay [3] were 3.4 µM and 3.36 µM, respectively. In addition, the Ki was found to be 40.5 µM in assay [2] and 41 µM in assay [3].

As for `ClCCCOc1ccc(-c2nc3c(ccc4ccccc43)o2)cc1`, the Activity in assay [1] was determined as 7.4%.

As for `c1ccc2c(c1)ccc1oc(-c3ccc(OCCN4CCCCC4)cc3)nc12`, the Activity in assay [1] worked out at 26.9%; in assay [4], 15.7%; in assay [5], 16.4%; in assay [6], 10.4%. Also, the IC50 in assay [2] worked out at 1.9 µM; in [3], 1.86 µM. In addition, the Ki in [2] was determined as 27.5 µM; in assay [3] it was 27.1 µM.

On to `CCN(CC)CCOc1ccc(-c2nc3c(ccc4ccccc43)o2)cc1`, for which the Activity in assay [1] is listed as 21.7%; in assay [4], 9.7%; in [5], 11.4%. Also, the results for the 50% inhibitory concentration (IC50) in assay [2] and in assay [3] were 4.6 µM and 4.55 µM, respectively. In addition, the Ki stood at 35 µM in assay [2] and 35.5 µM in [3].

`CCCCCCCCNCCCOc1ccc(-c2nc3c(ccc4ccccc43)o2)cc1`: the Activity in [1] stood at 15%.

For the molecule `CN(C)CCOc1ccc(-c2nc3c(ccc4ccccc43)o2)cc1`, the Activity in assay [7] is recorded as 3%; in assay [1] it was 35.9%; in [4], 25.7%; in assay [8] it was 21.4%; in assay [5] it was 27.9%; in assay [9], 17.6%. Moreover, the Activity in assay [10] is on record as 23.6%; in [6] it was 18.9%; in assay [11], 10.5%. The concentration for half-maximal inhibition (IC50) in [2] came out at 3.51 µM; in assay [3], 3.56 µM. Also, the figures for the Ki in assay [2] and in [3] were 25.1 µM and 28.7 µM, respectively.

Regarding `CN(C)CCCOc1ccc(-c2nc3c(ccc4ccccc43)o2)cc1`, the Activity in assay [1] was 25.2%; in [4], 20.3%; in assay [5] it was 15.6%; in [6] it was 16.7%. Further, the concentration for half-maximal inhibition (IC50) is 3.5 µM in assay [2] and 3.52 µM in assay [3]. Moreover, the Ki was 34.1 µM in assay [2] and 36.3 µM in assay [3].

As to `CCCCN(C)CCOc1ccc(-c2nc3c(ccc4ccccc43)o2)cc1`, the Activity in assay [7] was found to be 1.3%; in [1] it was 35.3%; in assay [4], 18.7%; in assay [8] it was 22.4%; in [5] it was 17.4%; in assay [9] it was 12.2%. Besides, the Activity is 24.1% in assay [10], 22.3% in [6] and 7.5% in [11]. In addition, the IC50 in [2] came out at 2.5 µM; in assay [3], 2.52 µM. The values for the Ki in assay [2] and in assay [3] were 44.4 µM and 41 µM, respectively.

As to `CCOC(=O)CCCOc1ccc(-c2nc3c(ccc4ccccc43)o2)cc1`, in assay [1], the Activity stood at 9.5%.

For `CC(=O)Oc1ccc(-c2nc3c(ccc4ccccc43)o2)cc1`, the Activity in assay [1] is listed as 16.8%.

With `Cc1ccc(NCCCOc2ccc(-c3nc4c(ccc5ccccc54)o3)cc2)cc1`, the Activity in assay [1] came out at 17.2%; in [4], 15.2%; in [5], 14.6%.

Turning to `Cc1ccc(S(=O)(=O)NC(=O)NN2CC3CCCC3C2)cc1` (configuration not stated) [GLICLAZIDE], the Activity in assay [1] is 44.8%; in [5], 27.7%; in assay [6] it was 17.4%.

In the case of `COc1ccc(Cl)cc1C(=O)NCCc1ccc(S(=O)(=O)NC(=O)NC2CCCCC2)cc1` [GLYBURIDE], the values for the Activity in [1], in [5] and in assay [6] were 33.9%, 32.8% and 13.6%, respectively.

In the case of `CN(C)C(=N)NC(=N)N` [METFORMIN], the Activity in assay [1] was found to be 12.9%; in assay [4], 20.2%; in [6], 11.2%.
